How the values were obtained:
HeLa = assay: cells; type: functional; conditions: Homo sapiens, 72 h
HuT78 = assay: cells; type: functional; conditions: Homo sapiens, HuT78, 72 h
HCT-116 [1] = assay: cells; type: functional; conditions: Homo sapiens, HCT-116, 72 h
Histone deacetylase = assay: Inhibition of HDAC in human HeLa cell nuclear extracts by fluorimetric assay; type: protein assay
U-937 = assay: cells; type: functional; conditions: Homo sapiens, U-937, 72 h
[2] = Cmax in CD1 mouse plasma at 3 mg/kg, po or 1 mg/kg, iv; type: ADME, organism-based
Procedure, shortened: (§1)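 Cassette PK study in CD1 mice, dosed 3 mg/kg po and 1 mg/kg iv. Cmax was measured in plasma and spleen, and oral bioavailability F was derived.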

Cytochrome P450 2C8 = target: T1, Cytochrome P450 2C8 (Homo sapiens, UniProt P10632); assay: Inhibition of CYP2C8 at 50 uM; type: ADME
T1 sequence (P10632 whole entry): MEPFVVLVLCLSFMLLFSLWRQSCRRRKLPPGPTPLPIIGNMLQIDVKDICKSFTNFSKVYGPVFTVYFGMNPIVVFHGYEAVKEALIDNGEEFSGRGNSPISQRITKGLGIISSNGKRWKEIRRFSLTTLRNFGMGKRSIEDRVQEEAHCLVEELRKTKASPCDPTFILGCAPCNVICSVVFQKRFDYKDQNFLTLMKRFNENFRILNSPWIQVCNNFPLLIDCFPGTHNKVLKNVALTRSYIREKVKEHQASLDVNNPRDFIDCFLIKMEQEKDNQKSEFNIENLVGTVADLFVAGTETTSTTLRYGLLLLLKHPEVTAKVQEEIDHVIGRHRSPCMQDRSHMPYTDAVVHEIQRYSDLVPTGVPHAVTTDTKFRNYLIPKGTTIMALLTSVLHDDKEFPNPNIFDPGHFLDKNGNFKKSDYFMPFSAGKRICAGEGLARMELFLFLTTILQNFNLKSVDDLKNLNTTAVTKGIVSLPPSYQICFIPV

HCT-116 [3] = assay: Antitumor activity against human HCT116 cells xenografted in CrTac:NCr-Fox1 (nu) athymic mouse assessed as tumor weight at 50 mg/kg, po qd for 16 days relative to untreated control; type: functional
Procedure, shortened: (§2)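 Female athymic mice (n = 14) bearing established bilateral HCT116 colon carcinoma xenografts; oral dosing once daily for 16 days at 50 mg/kg. Read-outs are final tumour weight and mean tumour volume, each relative to control. Body weight was monitored.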

[4] = target: Voltage-gated inwardly rectifying potassium channel KCNH2 (Homo sapiens, UniProt Q12809); assay: Inhibition of human ERG channel
Spleen [5] = assay: Drug level in spleen of human HCT116 cells xenografted in CrTac:NCr-Fox1 (nu) athymic mouse at 50 mg/kg, po qd for 16 days measured after 1 hr; type: ADME, organism-based, HCT-116; set-up: dose 50 mg/kg, route oral; conditions: in vivo
Procedure, shortened: (§3)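 Tissue levels measured in female athymic mice bearing bilateral HCT116 xenografts after oral 50 mg/kg once daily for 16 days. Sampled at 0.5, 1 and 4 h post dose. Plasma is reported in nM; tumour and spleen in nmol/kg. The 1 h values are the mean of three samples; 0.5 and 4 h values are means of two.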

Spleen [6] = assay: Drug level in spleen of human HCT116 cells xenografted in CrTac:NCr-Fox1 (nu) athymic mouse at 50 mg/kg, po qd for 16 days measured after 0.5 hrs; type: ADME, organism-based, HCT-116; set-up: dose 50 mg/kg, route oral; conditions: in vivo
Procedure, shortened: as §3

[7] = Drug level in tumor of human HCT116 cells xenografted in CrTac:NCr-Fox1 (nu) athymic mouse at 50 mg/kg, po qd for 16 days measured after 1 hr; type: ADME, organism-based, Neoplasm, HCT-116; set-up: dose 50 mg/kg, route oral; conditions: in vivo
Procedure, shortened: as §3

[8] = Metabolic stability in human liver microsomes at 10 uM after 30 mins; type: ADME, Microsome; conditions: read-out: Stability
Procedure, shortened: (§4)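 Compound at 10 µM incubated with human or mouse liver microsomes. Read-out is the percentage of parent remaining after 30 min.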

[9] = Oral bioavailability in CD1 mouse at 3 mg/kg; type: ADME, organism-based; conditions: in vivo
Procedure, shortened: as §1

Cytochrome P450 2D6 = Cytochrome P450 2D6 (Homo sapiens, UniProt P10635); assay: Inhibition of CYP2D6 at 50 uM; type: ADME
HCT-116 [10] = assay: Antitumor activity against human HCT116 cells xenografted in CrTac:NCr-Fox1 (nu) athymic mouse assessed as tumor volume at 50 mg/kg, po qd for 16 days relative to untreated control; type: functional
Procedure, shortened: as §2

Mus musculus [11] = assay: Inhibition of HDAC in tumor tissue of human HCT116 cells xenografted CrTac:NCr-Fox1 (nu) athymic mouse assessed as increase in histone H3 acetylation at 50 mg/kg, po qd for 16 days measured 1 hr post dose by Western blot relative to untreated control; type: functional, HCT-116
Procedure, shortened: (§5)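 Female athymic nude mice bearing established bilateral HCT116 colon carcinoma xenografts (n = 14), dosed orally once daily for 16 days at 50 mg/kg. Tumour tissue taken after the final dose; histone H3 acetylation by Western blot with anti-acetylated H3 antibody. Band intensity by densitometry, normalised to GAPDH, and expressed as % of DMSO controls. One animal per value, n = 1–3.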

[12] = Metabolic stability in mouse liver microsomes at 10 uM after 30 mins; type: ADME, Microsome; conditions: read-out: Stability
Procedure, shortened: as §4

[13] = Drug level in tumor of human HCT116 cells xenografted in CrTac:NCr-Fox1 (nu) athymic mouse at 50 mg/kg, po qd for 16 days measured after 0.5 hrs; type: ADME, organism-based, Neoplasm, HCT-116; set-up: dose 50 mg/kg, route oral; conditions: in vivo
Procedure, shortened: as §3

[14] = Permeability from basolateral to apical side in human Caco-2 cells; type: ADME, cell-based; conditions: read-out: permeability
[15] = Drug level in tumor of human HCT116 cells xenografted in CrTac:NCr-Fox1 (nu) athymic mouse at 50 mg/kg, po qd for 16 days measured after 4 hrs; type: ADME, organism-based, Neoplasm, HCT-116; set-up: dose 50 mg/kg, route oral; conditions: in vivo
Procedure, shortened: as §3

[16] = Apparent permeability of the compound by PAMPA assay; type: ADME
Cytochrome P450 3A4 = Cytochrome P450 3A4 (Homo sapiens, UniProt P08684); assay: Inhibition of CYP3A4 at 50 uM; type: ADME
Cytochrome P450 1A2 = target: T2, Cytochrome P450 1A2 (Homo sapiens, UniProt P05177); assay: Inhibition of CYP1A2 at 50 uM; type: ADME
T2 sequence (P05177 whole entry): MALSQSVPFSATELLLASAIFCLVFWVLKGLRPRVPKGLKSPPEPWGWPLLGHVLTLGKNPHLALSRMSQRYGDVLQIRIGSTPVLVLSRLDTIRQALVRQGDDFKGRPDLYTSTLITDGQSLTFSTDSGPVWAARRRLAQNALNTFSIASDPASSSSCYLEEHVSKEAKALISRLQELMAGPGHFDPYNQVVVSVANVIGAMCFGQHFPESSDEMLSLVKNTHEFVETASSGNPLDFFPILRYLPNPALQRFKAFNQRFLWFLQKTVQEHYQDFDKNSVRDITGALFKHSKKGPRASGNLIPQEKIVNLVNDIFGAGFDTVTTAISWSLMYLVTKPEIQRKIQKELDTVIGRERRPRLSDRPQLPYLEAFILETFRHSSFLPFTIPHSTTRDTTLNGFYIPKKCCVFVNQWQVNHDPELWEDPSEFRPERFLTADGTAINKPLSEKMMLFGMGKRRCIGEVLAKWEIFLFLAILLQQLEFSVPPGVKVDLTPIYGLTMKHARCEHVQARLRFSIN

Spleen [17] = assay: Drug level in spleen of human HCT116 cells xenografted in CrTac:NCr-Fox1 (nu) athymic mouse at 50 mg/kg, po qd for 16 days measured after 4 hrs; type: ADME, organism-based, HCT-116; set-up: dose 50 mg/kg, route oral; conditions: in vivo
Procedure, shortened: as §3

[18] = Drug level in plasma of human HCT116 cells xenografted in CrTac:NCr-Fox1 (nu) athymic mouse at 50 mg/kg, po qd for 16 days measured after 4 hrs; type: ADME, organism-based, HCT-116; set-up: dose 50 mg/kg, route oral; conditions: read-out: Drug uptake
Procedure, shortened: as §3

Cytochrome P450 2A6 = target: T3, Cytochrome P450 2A6 (Homo sapiens, UniProt P11509); assay: Inhibition of CYP2A6 at 50 uM; type: ADME
T3 sequence (P11509 whole entry): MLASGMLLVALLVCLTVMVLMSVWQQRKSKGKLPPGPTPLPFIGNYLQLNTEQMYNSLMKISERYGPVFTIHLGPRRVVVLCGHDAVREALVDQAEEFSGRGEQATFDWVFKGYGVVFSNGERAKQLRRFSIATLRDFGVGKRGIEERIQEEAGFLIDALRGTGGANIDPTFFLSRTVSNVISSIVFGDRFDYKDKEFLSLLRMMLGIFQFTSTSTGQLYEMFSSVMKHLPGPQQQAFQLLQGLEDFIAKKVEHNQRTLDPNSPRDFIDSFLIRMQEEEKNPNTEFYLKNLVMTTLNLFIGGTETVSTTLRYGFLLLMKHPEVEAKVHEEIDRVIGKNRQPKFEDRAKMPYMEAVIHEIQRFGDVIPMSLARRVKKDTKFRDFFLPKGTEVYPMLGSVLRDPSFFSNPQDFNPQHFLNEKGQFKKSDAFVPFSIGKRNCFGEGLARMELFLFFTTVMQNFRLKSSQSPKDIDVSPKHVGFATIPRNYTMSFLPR

Cytochrome P450 2C19 = Cytochrome P450 2C19 (Homo sapiens, UniProt P33261); assay: Inhibition of CYP2C19 at 50 uM; type: ADME
[19] = Cmax in CD1 mouse spleen at 3 mg/kg, po or 1 mg/kg, iv; type: ADME, organism-based
Procedure, shortened: as §1

Mus musculus [20] = assay: Inhibition of HDAC in human HCT116 cells xenografted CrTac:NCr-Fox1 (nu) athymic mouse assessed as increase in histone H3 acetylation at 50 mg/kg, po qd for 16 days measured 4 hrs post dose by Western blot relative to untreated control; type: functional, HCT-116
Procedure, shortened: as §5

[21] = Drug level in plasma of human HCT116 cells xenografted in CrTac:NCr-Fox1 (nu) athymic mouse at 50 mg/kg, po qd for 16 days measured after 1 hr; type: ADME, organism-based, HCT-116; set-up: dose 50 mg/kg, route oral; conditions: read-out: Drug uptake
Procedure, shortened: as §3

Sequence of Cytochrome P450 3A4 (P08684 whole entry): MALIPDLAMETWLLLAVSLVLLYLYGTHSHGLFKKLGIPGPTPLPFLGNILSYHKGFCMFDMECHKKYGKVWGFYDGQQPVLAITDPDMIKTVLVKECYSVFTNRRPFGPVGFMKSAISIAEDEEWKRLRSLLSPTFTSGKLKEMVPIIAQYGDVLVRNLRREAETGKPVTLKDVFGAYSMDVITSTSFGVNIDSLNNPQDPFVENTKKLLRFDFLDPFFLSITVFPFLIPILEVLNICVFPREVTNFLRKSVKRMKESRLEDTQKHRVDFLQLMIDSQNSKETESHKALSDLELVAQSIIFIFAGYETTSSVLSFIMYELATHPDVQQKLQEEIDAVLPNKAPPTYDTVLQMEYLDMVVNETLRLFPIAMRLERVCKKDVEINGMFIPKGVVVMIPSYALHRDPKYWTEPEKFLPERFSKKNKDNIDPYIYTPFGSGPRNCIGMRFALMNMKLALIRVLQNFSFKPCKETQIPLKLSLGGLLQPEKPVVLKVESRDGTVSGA
Sequence of Cytochrome P450 2D6 (P10635 whole entry): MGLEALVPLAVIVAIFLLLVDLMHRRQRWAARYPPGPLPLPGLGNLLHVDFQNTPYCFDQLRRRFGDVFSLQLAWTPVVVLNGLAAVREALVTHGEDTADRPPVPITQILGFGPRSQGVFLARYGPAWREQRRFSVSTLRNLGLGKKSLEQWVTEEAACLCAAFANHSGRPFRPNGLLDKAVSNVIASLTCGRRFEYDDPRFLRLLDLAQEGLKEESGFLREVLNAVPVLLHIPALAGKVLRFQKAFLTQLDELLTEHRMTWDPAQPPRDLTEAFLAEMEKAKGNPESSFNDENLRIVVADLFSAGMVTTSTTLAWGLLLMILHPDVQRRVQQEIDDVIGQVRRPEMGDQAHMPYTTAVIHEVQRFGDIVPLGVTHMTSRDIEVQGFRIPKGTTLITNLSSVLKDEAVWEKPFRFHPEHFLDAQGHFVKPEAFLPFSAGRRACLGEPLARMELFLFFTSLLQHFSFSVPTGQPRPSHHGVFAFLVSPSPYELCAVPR
Sequence of Voltage-gated inwardly rectifying potassium channel KCNH2 (Q12809 whole entry): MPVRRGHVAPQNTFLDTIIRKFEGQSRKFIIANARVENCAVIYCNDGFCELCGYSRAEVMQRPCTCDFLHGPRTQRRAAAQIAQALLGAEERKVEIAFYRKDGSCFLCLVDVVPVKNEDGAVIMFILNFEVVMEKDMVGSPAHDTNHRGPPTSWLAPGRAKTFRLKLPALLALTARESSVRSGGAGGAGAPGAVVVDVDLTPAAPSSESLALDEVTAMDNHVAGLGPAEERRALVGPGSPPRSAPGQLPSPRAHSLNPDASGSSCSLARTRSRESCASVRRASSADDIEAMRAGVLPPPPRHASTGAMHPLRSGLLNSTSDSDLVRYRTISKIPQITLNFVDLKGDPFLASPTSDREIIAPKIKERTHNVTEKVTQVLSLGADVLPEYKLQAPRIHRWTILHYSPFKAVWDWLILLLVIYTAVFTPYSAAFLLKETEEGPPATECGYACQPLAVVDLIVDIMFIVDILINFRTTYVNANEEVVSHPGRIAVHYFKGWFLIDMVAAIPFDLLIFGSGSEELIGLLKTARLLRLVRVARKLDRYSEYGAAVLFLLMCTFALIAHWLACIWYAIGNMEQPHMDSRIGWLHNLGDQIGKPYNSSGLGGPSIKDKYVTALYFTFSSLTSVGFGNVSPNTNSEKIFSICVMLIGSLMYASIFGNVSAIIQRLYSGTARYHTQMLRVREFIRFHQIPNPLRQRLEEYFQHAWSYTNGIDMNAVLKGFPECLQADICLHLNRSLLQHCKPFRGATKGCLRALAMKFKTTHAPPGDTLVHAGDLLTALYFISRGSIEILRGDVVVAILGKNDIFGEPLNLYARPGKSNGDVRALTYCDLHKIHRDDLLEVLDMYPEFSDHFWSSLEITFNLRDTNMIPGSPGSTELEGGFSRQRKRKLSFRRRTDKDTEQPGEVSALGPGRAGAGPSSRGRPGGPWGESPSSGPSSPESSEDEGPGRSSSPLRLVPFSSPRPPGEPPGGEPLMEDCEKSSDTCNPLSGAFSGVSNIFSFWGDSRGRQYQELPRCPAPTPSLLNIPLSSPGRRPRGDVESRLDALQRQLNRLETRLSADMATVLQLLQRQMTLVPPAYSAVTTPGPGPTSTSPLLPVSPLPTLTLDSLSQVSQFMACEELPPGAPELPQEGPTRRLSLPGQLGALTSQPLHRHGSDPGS
Sequence of Cytochrome P450 2C19 (P33261 whole entry): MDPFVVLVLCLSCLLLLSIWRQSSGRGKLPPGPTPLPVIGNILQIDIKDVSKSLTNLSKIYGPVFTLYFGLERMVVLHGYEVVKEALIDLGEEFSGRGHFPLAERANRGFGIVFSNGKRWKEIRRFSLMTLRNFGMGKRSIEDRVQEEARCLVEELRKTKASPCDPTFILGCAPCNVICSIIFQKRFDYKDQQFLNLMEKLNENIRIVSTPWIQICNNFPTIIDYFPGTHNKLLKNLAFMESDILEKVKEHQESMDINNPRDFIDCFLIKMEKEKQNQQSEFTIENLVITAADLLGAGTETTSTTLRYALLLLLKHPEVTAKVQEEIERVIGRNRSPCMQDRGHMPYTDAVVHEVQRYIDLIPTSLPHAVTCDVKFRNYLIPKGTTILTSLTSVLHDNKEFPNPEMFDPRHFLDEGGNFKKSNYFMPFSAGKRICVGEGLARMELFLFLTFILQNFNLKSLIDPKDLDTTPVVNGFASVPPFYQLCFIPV

Structure (SMILES): O=C(NO)c1cnc(N2C[C@@H]3CN(S(=O)(=O)c4ccc5ccccc5c4)C[C@@H]3C2)nc1
- GI50 (HeLa): 1130 nM
- GI50 (HuT78): 300 nM
- GI50 (HCT-116 [1]): 740 nM
- IC50 (Histone deacetylase): 64 nM
- GI50 (U-937): 480 nM

Structure (SMILES): O=C(NO)c1cnc(N2C[C@H]3CN(Cc4ccc(Cl)cc4)C[C@H]3C2)nc1
- GI50 (HeLa): 690 nM
- GI50 (HuT78): 190 nM
- GI50 (HCT-116 [1]): 490 nM
- IC50 (Histone deacetylase): 42 nM
- GI50 (U-937): 230 nM

Structure (SMILES): COc1ccc(CN2C[C@@H]3CN(c4ncc(C(=O)NO)cn4)C[C@@H]3C2)cc1
- GI50 (HeLa): 950 nM
- GI50 (HuT78): 290 nM
- GI50 (HCT-116 [1]): 900 nM
- IC50 (Histone deacetylase): 95 nM
- GI50 (U-937): 550 nM

Structure (SMILES): O=C(NO)c1cnc(N2C[C@H]3CN(Cc4ccc5ccccc5c4)C[C@H]3C2)nc1
- GI50 (HeLa): 260 nM
- Cmax [2]: 31 ng/mL
- inhibition (INH) (Cytochrome P450 2C8): Not Active
- T/C (HCT-116 [3]): 80%
- IC50 [4]: 4100 nM
- Drug uptake (Spleen [5]): 1260 nmol/kg
- Drug uptake (Spleen [6]): 620 nmol/kg
- Drug uptake [7]: 215 nmol/kg
- remaining at 0.5 h, 10 µM [8]: 72%
- bioavailability [9]: 15%
- GI50 (HuT78): 79 nM
- IC50 (Cytochrome P450 2D6): 10000 nM
- Activity (HCT-116 [10]): 28%
- GI50 (HCT-116 [1]): 120 nM
- fold change (FC) (Mus musculus [11]): 2
- remaining at 0.5 h, 10 µM [12]: 45%
- Drug uptake [13]: 80 nmol/kg
- Papp B→A [14]: 9.4 ×10⁻⁶ cm/s
- Drug uptake [15]: 154 nmol/kg
- Papp [16]: 0.5 ×10⁻⁶ cm/s
- inhibition (INH) (Cytochrome P450 3A4): Not Active
- inhibition (INH) (Cytochrome P450 1A2): Not Active
- Drug uptake (Spleen [17]): 500 nmol/kg
- IC50 (Histone deacetylase): 13 nM
- concentration at 4 h [18]: 25 nM
- GI50 (U-937): 72 nM
- inhibition (INH) (Cytochrome P450 2A6): Not Active
- inhibition (INH) (Cytochrome P450 2C19): Not Active
- Cmax [19]: 218 ng/mL
- fold change (FC) (Mus musculus [20]): 2
- concentration at 1 h [21]: 14 nM

From ChEMBL document CHEMBL1268928, “Design and synthesis of novel pyrimidine hydroxamic acid inhibitors of histone deacetylases” (Bioorg Med Chem Lett, 2010)
